{"data": "Measurements of several laboratories", "effect on": "cell growth or viability", "note": "Protocols differ between the studies behind these lines."}
{"SMILES": "O=[N+]([O-])c1ccc(O)c(C=NNc2ccc(Br)cc2)c1", "cell line": "HEK-293T", "test": "MTT", "setting": "24 h", "quantity": "IC50", "result": "16.2 µM"}
{"SMILES": "COc1cc(NC(=O)c2cnn(-c3ccc([N+](=O)[O-])cc3)c2C(F)(F)F)cc(OC)c1", "cell line": "LX-2", "test": "MTS", "setting": "50 µM, 72 h", "quantity": "inhibition", "result": "14.1%"}
{"SMILES": "COc1ccc(NC(=O)Nc2ccc(-c3cn(Cc4ccc(C)cc4)nn3)cc2)cc1", "cell line": "Huh-7", "test": "CCK-8", "setting": "50 µM, 48 h", "quantity": "viability", "result": "77.3%"}
{"SMILES": "Cc1nc(Nc2ncc(C(=O)Nc3c(C)cccc3Cl)s2)cc(N2CC[C@H](O)C2)n1", "cell line": "Ramos", "test": "ATP luminescence", "setting": "10 µM, 72 h", "quantity": "inhibition", "result": "15%"}
{"SMILES": "COc1cc(NC(=O)c2cnn(-c3ccc([N+](=O)[O-])cc3)c2C(F)(F)F)cc(OC)c1OC", "cell line": "LX-2", "test": "MTS", "setting": "50 µM, 72 h", "quantity": "inhibition", "result": "11%"}
{"SMILES": "O=C(Nc1ccc(Cl)cc1)Nc1ccc(-c2cn(Cc3ccc(Br)cc3)nn2)cc1", "cell line": "Huh-7", "test": "CCK-8", "setting": "50 µM, 72 h", "quantity": "viability", "result": "65%"}
{"SMILES": "O=C(Nc1ccc(Cl)cc1)Nc1cccc(-c2cn(Cc3cccc(Br)c3)nn2)c1", "cell line": "Huh-7", "test": "CCK-8", "setting": "50 µM, 72 h", "quantity": "viability", "result": "14.5%"}
{"SMILES": "O=C(NCc1cn(Cc2cccc(Cl)c2)nn1)Nc1ccc(Cl)cc1", "cell line": "Huh-7", "test": "CCK-8", "setting": "50 µM, 48 h", "quantity": "viability", "result": "86.1%"}
{"SMILES": "O=[N+]([O-])c1cc(I)c(O)c(C=NNc2ccc(C(F)(F)F)cc2)c1", "cell line": "HEK-293T", "test": "MTT", "setting": "24 h", "quantity": "IC50", "result": "8.11 µM"}
{"SMILES": "O=C(Nc1ccc(Cl)cc1)Nc1cccc(-c2cn(Cc3ccc(Cl)cc3)nn2)c1", "cell line": "Huh-7", "test": "CCK-8", "setting": "50 µM, 48 h", "quantity": "viability", "result": "84%"}
{"SMILES": "COc1ccc(NC(=O)Nc2cccc(-c3cn(Cc4ccc(Br)cc4)nn3)c2)cc1", "cell line": "Huh-7", "test": "CCK-8", "setting": "50 µM, 72 h", "quantity": "viability", "result": "10.7%"}
{"SMILES": "O=C(Nc1ccc(Cl)cc1)Nc1ccc(-c2cn(Cc3cccc(Cl)c3)nn2)cc1", "cell line": "Huh-7", "test": "CCK-8", "setting": "50 µM, 48 h", "quantity": "viability", "result": "86.7%"}
{"SMILES": "COc1ccc(NC(=O)NCc2cn(Cc3ccccc3C)nn2)cc1", "cell line": "Huh-7", "test": "CCK-8", "setting": "50 µM, 72 h", "quantity": "viability", "result": "86.8%"}
